PMC3421229 (International Journal of Biological Sciences, 2012)

Experiments:
LdisPBP2 [1] = biological target: T1, LdisPBP2 (Lymantria dispar, UniProt O16106); test: fluorescence titration of 1-NPN with LdisPBP2; type: binding; conditions: dissociation constant of the LdisPBP2/1-NPN complex
T1 sequence (O16106 21-165): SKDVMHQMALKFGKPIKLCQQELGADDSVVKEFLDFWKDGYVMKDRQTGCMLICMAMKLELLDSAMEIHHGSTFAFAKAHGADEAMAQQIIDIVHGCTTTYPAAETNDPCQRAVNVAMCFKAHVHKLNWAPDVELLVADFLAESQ
Summary of the method: (§1)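 Recombinant His-tagged PBP from E. coli, Ni-resin and gel-filtration purified. A 2 μM protein solution in 50 mM Tris-HCl pH 7.3 or 50 mM Na2HPO4-citric acid pH 5.5 was titrated with 1-NPN (1 mM methanol stock) to 1–20 μM final. 25°C; excitation 337 nm, emission 370–470 nm, 10 nm slits. Kd calculated from the binding curve; three independent measurements.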

LdisPBP1 [2] = biological target: T2, LdisPBP1 (Lymantria dispar, UniProt O16105); test: fluorescence titration of 1-NPN with LdisPBP1; type: binding; conditions: dissociation constant of the LdisPBP1/1-NPN complex
T2 sequence (O16105 20-162): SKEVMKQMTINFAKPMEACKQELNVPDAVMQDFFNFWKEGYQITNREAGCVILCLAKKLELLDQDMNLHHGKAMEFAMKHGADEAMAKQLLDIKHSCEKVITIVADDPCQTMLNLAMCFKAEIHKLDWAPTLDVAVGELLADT
Summary of the method: as §1

PBP1 = conditions: cited from earlier work
LdisPBP2 [3] = biological target: T1, LdisPBP2; test: competitive fluorescence binding assay with 1-NPN as probe, LdisPBP2
Summary of the method: (§2)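 N-terminally His-tagged recombinant PBP was expressed in E. coli BL21(DE3) (0.25 mM IPTG, 18°C overnight), then purified by Ni-resin and gel filtration. 2 μM protein plus 2 μM 1-NPN in 50 mM Tris-HCl pH 7.3 or 50 mM Na2HPO4-citric acid pH 5.5, at 25°C; ex 337 nm, em 370–470 nm. Competitors (1 mM methanol stock) at 2–20 μM. IC50 = half-maximal fluorescence reduction; Ki = IC50/(1+[1-NPN]/K1-NPN). Triplicates.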

LdisPBP1 [4] = biological target: T2, LdisPBP1; test: competitive fluorescence binding assay with 1-NPN as probe, LdisPBP1
Summary of the method: as §2

male L.dispar = test: initial field experiment, attraction of male moths; type: in vivo, Lymantria dispar; conditions: initial field experiment (data not shown)
gypsy moth = conditions: cited from earlier work
[5] = PBP2[Ki(μM)] pH5.5, pH 5.5, n=3, 2 μM protein and 1-NPN
[6] = PBP2[Ki(μM)] pH7.3, pH 7.3, n=3, 2 μM protein and 1-NPN
[7] = PBP1[Ki(μM)] pH5.5, pH 5.5, n=3, 2 μM protein and 1-NPN
[8] = PBP1[Ki(μM)] pH7.3, pH 7.3, n=3, 2 μM protein and 1-NPN

Row | Ki (LdisPBP2 [3]; [5]) [µM] | Ki (LdisPBP2 [3]; [6]) [µM] | Ki (LdisPBP1 [4]; [7]) [µM] | Ki (LdisPBP1 [4]; [8]) [µM] | SMILES | Kd (LdisPBP2 [1]; pH 5.5) [nM] | Kd (LdisPBP2 [1]; pH 7.3) [nM] | Kd (LdisPBP1 [2]; pH 5.5) [nM] | Kd (LdisPBP1 [2]; pH 7.3) [nM] | binding preference of PBP1 for pheromone enantiomers (PBP1) | attraction of male L.dispar compared with (+)-D alone (male L.dispar) | effect on the pheromone (gypsy moth)
1 | – | – | – | – | c1ccc(Nc2cccc3ccccc23)cc1 [1-NPN, N-phenyl-1-naphthylamine] | 8740 ± 2050 | 2030 ± 420 | 1710 ± 200 | 1770 ± 310 | – | – | –
2 | – | – | – | – | CCCCCCCCCC[C@H]1O[C@H]1CCCCC(C)C [(-)-disparlure] | – | – | – | – | preferentially bound | – | –
3 | 3.54 ± 0.01 | 1.97 ± 0.01 | 2.2 ± 0.01 | 3.25 ± 0.02 | O=C(CCCCC(=O)OCC1CCC2OC2C1)OCC1CCC2OC2C1 (stereo not shown) [Bis, Bis(3,4-epoxycyclohexylmethyl) adipate] | – | – | – | – | – | reverse | –
4 | 1.88 ± 0.02 | 1.85 ± 0.02 | 0.68 ± 0.01 | 1.87 ± 0.01 | CCCCCCCCCCC1OC12CC2 (stereo not shown) [OXP1, 2-decyl-1-oxaspiro[2.2]pentane] | – | – | – | – | – | – | inhibited the effect of the pheromone
5 | 5.14 ± 0.06 | 2.46 ± 0.02 | 6.33 ± 0.18 | 2.99 ± 0.08 | OCCCCC1OC12CC2 (stereo not shown) [OXP2, 4-(1-oxaspiro[2.2]pent-2-yl)butan-1-ol] | – | – | – | – | – | – | enhanced that of pheromone
6 | 6.06 ± 0.06 | 5.32 ± 0.07 | 3.05 ± 0.01 | 2.93 ± 0.02 | O=Cc1ccccc1O [Sal, Salicylaldehyde] | – | – | – | – | – | reverse | –
